Source: PMC12783166 (Clinical Pharmacokinetics, 2025)

What was measured:
[1] = Phase 1 population PK model; format: in vivo, human; settings: Phase 1 Model
[2] = Phase 2 population PK model; format: in vivo, human; settings: Phase 2 Model
[3] = cited from earlier work
BCRP = settings: cited from earlier work
OATP1B1 = settings: cited from earlier work
[4] = Individual predicted steady-state exposures; format: in vivo, human
How it was run: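 Steady-state AUC24, Ctrough, Cmax and Cavg were derived from each individual's Bayesian post hoc estimates from the final three-compartment population PK model, with sequential zero-/first-order lagged absorption. Values are summarised per […] as mean (SD) and median (5th–95th percentile).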

[5] = oral administration of a 60-mg dose

C[C@@H]1[C@H](c2c(F)ccc(F)c2F)C[C@H](NC(=O)c2cnc3c(c2)C[C@@]2(C3)C(=O)Nc3ncccc32)C(=O)N1CC(F)(F)F [atogepant, Atogepant]
Famotidine pre-treatment on Frel ([1]; fractional covariate effect): −0.15 | Famotidine pre-treatment on ka ([1]; fractional covariate effect): −0.51 | Formulation 2 tablet effect on ka ([1]; fractional covariate effect): −0.44 | Formulation 2 tablet on Frel ([1]; fractional covariate effect): −0.17 | Formulation 4 tablet effect on ka ([1]; fractional covariate effect): −0.42 | Oral solution on Frel ([1]; fractional covariate effect): −0.67 | Absorption rate constant [ka (/h)] ([1]; healthy participants): 2.44 h⁻¹ | Apparent clearance healthy participants [CL/F (L/h)] ([1]; healthy participants): 19.82 L/h | Lag time [ALAG (h)] ([1]; healthy participants): 0.30 h | Exponential dose effect on ka ([1]; power exponent): −0.41 | σprop ([1]; proportional residual error): 0.12 | ω^2CL/F ([1]; variance of IIV): 0.151 | ω^2Q/F ([1]; variance of IIV): 0.197 | ω^2V1/F ([1]; variance of IIV): 0.136 | ω^2V2/F ([1]; variance of IIV): 0.422 | ω^2ka ([1]; variance of IIV): 0.537 | Blood-plasma ratio [2]: 0.567 | Lag time [ALAG (h)] [2]: 0.298 h | Effect of solution on ALAG ([2]; fractional covariate effect): −0.191 | Effect of solution on Frel ([2]; fractional covariate effect): −0.547 | Apparent clearance healthy participants [CL/F (L/h)] ([2]; healthy participants): 18.2 L/h | Absorption rate constant [ka (/h)] ([2]; healthy participants and EM patients): 1.31 h⁻¹ | Apparent clearance patients [CL/F (L/h)] ([2]; patients): 18.2 L/h | Exponential effect of dose on Frel ([2]; power exponent): 0.163 | Exponential effect of dose on ka ([2]; power exponent): −0.252 | σprop ([2]; proportional residual error): 0.339 | σprop (study CGP-MD-01) ([2]; proportional residual error): 0.572 | σprop (study CGP-PK-02) ([2]; proportional residual error): 0.252 | ω^2CL/F ([2]; variance of IIV): 0.0724 | ω^2Q/F ([2]; variance of IIV): 0.550 | ω^2ka ([2]; variance of IIV): 0.683 | ω^2IOVFrel ([2]; variance of IOV): 0.228 | Area under the concentration–time curve (AUC) ([3]; 60-mg dose): ~ 3470 ng h/mL | Dose proportionality of PK [3]: dose-proportional up to a 300-mg single dose and multiple doses of 170 mg/day | Food effect [3]: no clinically significant food effect | Half-life (t1/2) [3]: ~ 11 h | Accumulation ([3]; multiple doses): no accumulation | Maximum plasma concentration (Cmax) [3, 5]: ~ 740 ng/mL | Time to achieve a pharmacologically effective concentration [3, 5]: ≤ 30 min | Transporter substrate status (BCRP): substrate | Transporter substrate status (OATP1B1): substrate | Cavg, Mean (SD) ([4]; ADVANCE EM, 10 mg QD): 21.9 (14) ng/mL | Cavg, Median (5th to 95th percentile) ([4]; ADVANCE EM, 10 mg QD): 19.3 (5.35–163) ng/mL | Ctrough, Mean (SD) ([4]; ADVANCE EM, 10 mg QD): 3.24 (3.1) ng/mL | Ctrough, Median (5th to 95th percentile) ([4]; ADVANCE EM, 10 mg QD): 2.62 (0.576–35.2) ng/mL | Time above ½EC90 (4.2 ng/mL or 7 nM), Mean (SD) ([4]; ADVANCE EM, 10 mg QD): 18.1 (3.8) hr | Time above ½EC90 (4.2 ng/mL or 7 nM), Median (5th to 95th percentile) ([4]; ADVANCE EM, 10 mg QD): 18.0 (8.00–24.0) hr | Cavg, Mean (SD) ([4]; ADVANCE EM, 30 mg QD): 76.1 (54) ng/mL | Cavg, Median (5th to 95th percentile) ([4]; ADVANCE EM, 30 mg QD): 65.1 (19.0–466) ng/mL | Ctrough, Mean (SD) ([4]; ADVANCE EM, 30 mg QD): 12.0 (16) ng/mL | Ctrough, Median (5th to 95th percentile) ([4]; ADVANCE EM, 30 mg QD): 8.85 (2.02–202) ng/mL | Time above ½EC90 (4.2 ng/mL or 7 nM), Mean (SD) ([4]; ADVANCE EM, 30 mg QD): 23.7 (1.2) hr | Time above ½EC90 (4.2 ng/mL or 7 nM), Median (5th to 95th percentile) ([4]; ADVANCE EM, 30 mg QD): 24.0 (16.0–24.0) hr | Cavg, Mean (SD) ([4]; ADVANCE EM, 60 mg QD): 156 (94) ng/mL | Cavg, Median (5th to 95th percentile) ([4]; ADVANCE EM, 60 mg QD): 134 (33.9–874) ng/mL | Ctrough, Mean (SD) ([4]; ADVANCE EM, 60 mg QD): 23.8 (30) ng/mL | Ctrough, Median (5th to 95th percentile) ([4]; ADVANCE EM, 60 mg QD): 18.4 (3.63–373) ng/mL | Time above ½EC90 (4.2 ng/mL or 7 nM), Mean (SD) ([4]; ADVANCE EM, 60 mg QD): 24.0 (0.22) hr | Time above ½EC90 (4.2 ng/mL or 7 nM), Median (5th to 95th percentile) ([4]; ADVANCE EM, 60 mg QD): 24.0 (21.5–24.0) hr | Cavg, Mean (SD) ([4]; CGP-MD-01 EM, 10 mg QD): 19.2 (6.7) ng/mL | Cavg, Median (5th to 95th percentile) ([4]; CGP-MD-01 EM, 10 mg QD): 19.3 (7.01–52.2) ng/mL | Ctrough, Mean (SD) ([4]; CGP-MD-01 EM, 10 mg QD): 2.80 (1.4) ng/mL | Ctrough, Median (5th to 95th percentile) ([4]; CGP-MD-01 EM, 10 mg QD): 2.58 (0.738–9.95) ng/mL | Time above ½EC90 (4.2 ng/mL or 7 nM), Mean (SD) ([4]; CGP-MD-01 EM, 10 mg QD): 17.8 (3.5) hr | Time above ½EC90 (4.2 ng/mL or 7 nM), Median (5th to 95th percentile) ([4]; CGP-MD-01 EM, 10 mg QD): 18.0 (9.00–24.0) hr | Cavg, Mean (SD) ([4]; CGP-MD-01 EM, 30 mg BID): 162 (85) ng/mL | Cavg, Median (5th to 95th percentile) ([4]; CGP-MD-01 EM, 30 mg BID): 132 (50.6–476) ng/mL | Ctrough, Mean (SD) ([4]; CGP-MD-01 EM, 30 mg BID): 60.7 (44) ng/mL | Ctrough, Median (5th to 95th percentile) ([4]; CGP-MD-01 EM, 30 mg BID): 44.5 (13.3–277) ng/mL | Time above ½EC90 (4.2 ng/mL or 7 nM), Mean (SD) ([4]; CGP-MD-01 EM, 30 mg BID): 12.0 (0.0) hr | Time above ½EC90 (4.2 ng/mL or 7 nM), Median (5th to 95th percentile) ([4]; CGP-MD-01 EM, 30 mg BID): 12.0 (12.0–12.0) hr | Cavg, Mean (SD) ([4]; CGP-MD-01 EM, 30 mg QD): 71.3 (36) ng/mL | Cavg, Median (5th to 95th percentile) ([4]; CGP-MD-01 EM, 30 mg QD): 66.2 (30.6–310) ng/mL
